From PubChem BioAssay
In the library only some 4% were active in any assay of this set; here they are far more common.
MDM2 E3 inh: blocks human Mdm2 ubiquitin ligase activity. AID 1230. Q00987. signal enhancement, % at 5 µM. 0.11% of 210,000 active. cell-based MDM2 ubiquitination luciferase reporter, 2 h; 0 = plate control, 100 = twice control, blank-subtracted;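 active = signal enhancement of 30% or more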;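 note: luminescence tracks abundance of the self-degrading MDM2-luciferase fusion protein; higher signal means inhibition of MDM2 E3 ligase activity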
Target sequence (Q00987 whole entry, looked up, the tested form may be a part): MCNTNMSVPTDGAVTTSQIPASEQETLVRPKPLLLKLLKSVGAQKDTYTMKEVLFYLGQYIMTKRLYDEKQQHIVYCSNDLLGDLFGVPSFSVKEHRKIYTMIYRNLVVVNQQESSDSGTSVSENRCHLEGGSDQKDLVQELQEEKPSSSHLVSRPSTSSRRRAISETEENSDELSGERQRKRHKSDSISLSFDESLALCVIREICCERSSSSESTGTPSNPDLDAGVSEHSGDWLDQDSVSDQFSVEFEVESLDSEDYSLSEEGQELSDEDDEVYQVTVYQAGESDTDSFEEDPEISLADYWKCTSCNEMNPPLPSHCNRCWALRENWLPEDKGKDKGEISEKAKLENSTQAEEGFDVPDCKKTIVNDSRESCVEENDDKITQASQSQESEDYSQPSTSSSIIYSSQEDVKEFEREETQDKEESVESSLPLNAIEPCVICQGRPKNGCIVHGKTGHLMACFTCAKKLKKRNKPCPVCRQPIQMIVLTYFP
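Test system: mammalian cells stably expressing self-ubiquitinating, self-degrading MDM2 E3–luciferase fusion; Amount: 2000 cells in each well; Medium: DMEM; Schedule: 4 h settle plus 2 h compound, 37 °C; Technique: SteadyLite luciferase luminescence after 15 min room-temperature reagent incubation; Benchmarks: plate control and blank wells.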
INS promoter inh: TRM-6 insulin promoter activity inhibition; TRM-6 cells, insulin promoter-eGFP reporter, imaging; reporter expression induced with tamoxifen; AID 1273; 0.9% of 130,000 active; inhibition, % at 2 µM;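 active = inhibition above the mean plus 3 SD, with well images judged a real hit on visual review, cut at about 60% in these data, passing the limit was not always enough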
BB579 growth dn: chemicals that inhibit yeast BB579 growth in restrictive medium (lifespan-shortening candidates) | 0.51% of 140,000 active | S. cerevisiae BB579 growth, OD615, 48 h | inhibition, % at 10 µM;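 active = inhibition above a set limit, 3 SD over the mean compound inhibition, cut at about 44% in these data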
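Test system: Saccharomyces cerevisiae DeaD strain BB579, replicative lifespan model yeast | Buffer or medium: Restrictive CSMM-D medium | Doses: One dose, 10 µM compound with 0.25% DMSO | Incubation: 48 h exposure, 30 °C | Detection: Culture absorbance at 615 nm | Control set: Amphotericin B at 10 µg/mL as positive control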
Measles CPE: protection of cells from measles virus | Measles virus-infected cells, CPE protection, absorbance | protection (pct of control), % at 4 µM | 1.5% of 140,000 active | AID 841; in the data active = protection mostly above about 24%, no sharp cut-off; inactive = mostly below about 26%
RAM inhibit: inhibitors of the yeast RAM network; S. cerevisiae dse1pr::URA3 reporter, 5-FOA growth OD615, 2 d; analog-sensitive cbk1-as2 kinase mutant strain; inhibition, % at 50 µM; 1.8% of 190,000 active; AID 868;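 active = inhibition above a set limit, 3 SD over mean compound inhibition, cut at about 8.4% in these data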;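 note: 0% = DMSO-only wells with no growth and 100% = 10 µM 1-NA-PP1 full growth; inhibition rescues growth on 5-FOA so higher OD means more RAM inhibition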
Yeast life ext: yeast lifespan extension | 0.68% of 130,000 active | S. cerevisiae growth with nicotinamide, OD615; deaD strain in restrictive glucose medium | inhibition of the nicotinamide effect, % at 10 µM;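 active = inhibition above a set limit, placed 3 SD over the median of all compounds, cut at about 26% in these data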;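 note: 0% = nicotinamide-treated wells and 100% = cells grown without nicotinamide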
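assay system = DeaD-strain S. cerevisiae | measured by = absorbance at 615 nm | probe or stimulus = nicotinamide 1.5 mM | buffer or medium = CSMM-D glucose medium, restrictive | times = 48 h at 30 °C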
Starred values were filed as active, the others as inactive; i = inactive; ? = inconclusive; nt = no result shown.

SMILES | MDM2 E3 inh | INS promoter inh | BB579 growth dn | Measles CPE | RAM inhibit | Yeast life ext
O=C(CN(c1ccc2c(c1)OCCO2)S(=O)(=O)c1ccccc1)NCc1ccc(Cl)cc1 | 4 | -14 | -41 | 5 | 8 | 4
COc1ccc(C(=O)N/C(=C\c2cn(S(=O)(=O)N(C)C)c3ccccc23)C(=O)NC(C)C)cc1 | -13 | nt | nt | nt | 9.3* | nt
Cc1ccc(OCC(=O)O/N=C(\N)Cc2ccc([N+](=O)[O-])cc2)cc1C | -6 | nt | nt | nt | nt | nt
CCCOC(=O)CN1C(=O)c2ccccc2C1=O | 2 | 50 | -1 | 20* | 2 | -20
Cc1[nH]c(=O)c(C(=O)/C=C/c2ccccc2F)c2c1CCCC2 | -9 | nt | -32 | 7 | 0 | -1
COC(=O)c1cc(NC(=O)N2c3ccccc3Sc3ccccc32)cc(C(=O)OC)c1 | -10 | -17 | -65 | 8 | 9.8* | -5
COCC(=O)NC1CCN(C(=O)Nc2ccc(Br)cc2)CC1 | 3 | 30 | -22 | 5 | 1 | -10
CN(/N=C/c1cc(Cl)cc(Cl)c1O)c1c(Cl)cccc1[N+](=O)[O-] | -9 | nt | nt | nt | nt | nt
CC1(C)CC(=O)c2cnc(NC(=O)CSc3nc4ccccc4o3)nc2C1 | 2 | i | -22 | 17* | 7 | nt
COC(=O)/C(=C1/Oc2cc3c(cc2S1)OCO3)C(F)(F)F | -23 | 0 | -58 | 7 | 3 | 37*
O=C(CSc1nnc(Nc2ccccc2)s1)NN1C(=O)NC2(CCCCC2)C1=O | -4 | 11 | -1 | 14 | 1 | -2
O=[N+]([O-])c1ccc(C2Oc3ccccc3C3CC(c4ccccc4)=NN32)s1 (stereo not given) | -6 | -79 | 96* | 19 | 0 | -5
Nc1nc(CN2CCN(c3ccccc3)CC2)nc(N2CCCc3ccccc32)n1 | 4 | nt | -35 | 87* | 1 | 4
O=C(COc1ccccc1)N1CCN=C1SCc1cccnc1 | -8 | nt | 56* | 6 | 1 | -16
CCC(C)NCCOCCSc1ccc(Cl)cc1 (stereo not given) | -7 | 34 | -28 | 52* | 3 | -1
O=C(NCC1CCCO1)C(c1cccs1)N(Cc1ccccc1)C(=O)c1ccc(-c2ccccc2)[nH]1 (stereo not given) | 0 | -7 | -35 | 11 | 10* | 2
CC(=O)N1C(=O)/C(=C2\SC(=S)N(NS(=O)(=O)c3ccc(C)cc3)C2=O)c2ccccc21 | 15 | nt | nt | nt | 11* | nt
CC(C)S(=O)(=O)N1CCCC(C(=O)c2cccc(Cl)c2)C1 (stereo not given) | -20 | nt | nt | nt | -1 | nt
O=C(/C=C\Nc1ccc(Br)cc1)c1cccnc1 | -47 | -37 | -21 | 4 | 2 | -5
O=[N+]([O-])c1ccccc1-c1ccc(C(=S)N2CCCC2)o1 | -5 | nt | nt | nt | 2 | nt
O=C1/C(=C\c2ccc3ccccc3c2)CCCc2ccccc21 | nt | 5 | -15 | 7 | 11* | nt
CC1CCN(CCNC(=S)Nc2ccc(Cl)cc2)CC1 | -8 | nt | nt | nt | 1 | nt
O=c1[nH]c(NCc2ccccc2)nc2c1CCCC2 | -15 | -11 | -8 | 9 | 1 | -16
CCCCNC(=O)/C(C#N)=c1\s/c(=C\c2ccccc2OC(F)F)c(=O)n1CCCOC | -10 | nt | -19 | 7 | 9.2* | 21
Cc1cc(C(=O)COc2ccc(-c3nnco3)cc2)c(C)n1Cc1ccccc1 | -7 | -37 | -78 | 2 | 0 | -7
SMILES | MDM2 E3 inh | INS promoter inh | BB579 growth dn | Measles CPE | RAM inhibit | Yeast life ext
O=C(CNC(=O)c1ccccc1C(=O)O)c1ccccc1 | -8 | 78* | 2 | 17 | -1 | nt
COc1ccc(NC(=S)NNC(=O)c2nnn(-c3ccccc3)c2C)cc1 | 4 | -3 | 8 | 5 | 0 | 3
COC(=O)c1ccc2c(=O)n(CCN3CCOCC3)c(SCC(=O)NCc3ccccc3)nc2c1 | -38 | 38 | nt | nt | 1 | nt
O=C(CSc1nc(-c2ccccc2)c(-c2ccccc2)[nH]1)N1CCN(S(=O)(=O)c2ccccc2)CC1 | 0 | -67 | -17 | 28* | 2 | -3
CSC1=N/C(=C\c2cccnc2)C(=O)N1c1ccccc1 | -5 | nt | -25 | 2 | -1 | -8
O=C(COc1ccccc1)NCC(=O)Nc1cccc(S(=O)(=O)NC2=NCCC2)c1 | -11 | 13 | nt | nt | 0 | nt
O=S(=O)(Nc1nc2ccccc2nc1Cl)c1ccc(F)cc1 | -15 | nt | nt | nt | nt | nt
COc1ccc(C2CC3(CC(C)(C)NC(=S)N3)Oc3cc(O)cc(C)c32)cc1 (stereo not given) | -2 | -7 | -5 | 16 | 9.7* | 1
Fc1ccc(-c2csc(N3CCOCC3)n2)cc1 | -17 | nt | nt | nt | nt | nt
COc1ccccc1NC(=O)Cc1noc(CSc2cccc[n+]2[O-])n1 | -6 | -2 | 95* | 1 | 2 | -15
O=C(c1cc(COc2c(F)cccc2F)on1)N1CCC(c2ccccc2Cl)C1 (stereo not given) | -15 | nt | nt | nt | 8.4* | nt
COC(=O)c1cn(NC(=O)c2ccc(F)cc2)c(=O)c2ccccc12 | -21 | -24 | -41 | 44* | 3 | 0
CCOc1cc(/C=N/NC(=O)c2cccnc2)ccc1OCC(=O)N1CCOCC1 | -5 | nt | -33 | 4 | 1 | -4
CCOc1cc(/C=C/C(=O)O)ccc1OCc1ccccc1 | -7 | -9 | nt | nt | 4 | nt
CC(=O)Nc1cc(N=Cc2ccc(O)cc2O)c(Cl)cc1Cl | 1 | -5 | 0 | 19 | 0 | 1
CC(C)(C)N=C1SCC(C)(/C=N/O)S1 (stereo not given) | 0 | 30 | -15 | 55* | 0 | -7
CC(C)CC(=O)Nc1cccc(-c2csc(-c3ccccc3)n2)c1 | -2 | -19 | -56 | 0 | 10* | -14
CCOC(=O)N1CCN(C(=O)CSCC(=O)Nc2nc(-c3ccc(OC)cc3)cs2)CC1 | -21 | ? | -11 | 5 | 5 | -13
CCN(CC)C(=O)C(=O)c1cccn1-c1ccccc1C#N | -11 | 100* | -3 | 6 | 0 | -7
CCCCOC(=O)Sc1nc2ccccc2o1 | -21 | -118 | 100* | 17 | -1 | -19
Cc1ccc(Nc2c(-c3ccc(N4CCOCC4)cc3)nc3ncccn23)c(C)c1 | nt | 76* | 0 | 7 | 0 | 4
O=C(NC1CCCc2ccccc21)c1ccccc1 (stereo not given) | -6 | 23 | -32 | 5 | 1 | 4
